According to ChEMBL document CHEMBL3351850, “Synthesis and anti-biofilm activities of dihydro-pyrrol-2-one derivatives on Pseudomonas aeruginosa” (Bioorg Med Chem Lett, 2015):
In brackets after ≈: the same amount, converted by molar mass.

Assays:
Pseudomonas aeruginosa [1] = assay: Reduction of extracellular DNA in Pseudomonas aeruginosa biofilm after 48 hrs by UV-spectrophotometry; assay type: functional, organism-based
Outline: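 eDNA measured as the change in absorbance of biofilm lysate at 260 nm versus untreated controls; mean ± standard deviation.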

Pseudomonas aeruginosa [2] = assay: Antibacterial activity against Pseudomonas aeruginosa assessed as growth inhibition at 50 ug/ml after 24 hrs by microplate reader analysis; assay type: functional; settings: read-out: GI
Pseudomonas aeruginosa [3] = assay: Inhibition of MDH in Pseudomonas aeruginosa biofilm after 48 hrs by UV-spectrophotometry
Outline: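 MDH in biofilm read as the change in absorbance of the reaction mixture at 340 nm, relative to untreated controls; mean ± standard deviation.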

Pseudomonas aeruginosa [4] = assay: Antibiofilm activity against Pseudomonas aeruginosa at 50 ug/ml after 24 hrs by microplate reader analysis; assay type: functional
Pseudomonas aeruginosa [5] = assay: Antibacterial activity against Pseudomonas aeruginosa assessed as growth inhibition after 24 hrs by microplate reader analysis; assay type: functional, organism-based
Outline: (§1)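 IC50 for growth and biofilm formation found by serial dilution to the concentration giving 50% inhibition.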

Pseudomonas aeruginosa [6] = assay: Antibiofilm activity against Pseudomonas aeruginosa after 24 hrs by microplate reader analysis; assay type: functional, organism-based; outline: as §1

| Structure (SMILES) | Activity (Pseudomonas aeruginosa [1]) | inhibition of growth at 50 µg/mL (Pseudomonas aeruginosa [2]) | inhibition (Pseudomonas aeruginosa [3]) | inhibition at 50 µg/mL (Pseudomonas aeruginosa [4]) | IC50 (Pseudomonas aeruginosa [5]) | IC50 (Pseudomonas aeruginosa [6]) |
| --- | --- | --- | --- | --- | --- | --- |
| CCOC(=O)C1=C(Nc2ccc(OC)cc2)C(=O)N(c2ccc(OC)cc2)C1C(=O)OCC (stereo not drawn) | Dose-dependent effect | 80.8% | Dose-dependent effect | 61.4% | 34.2 µg/mL (≈ 75.3 µM) | 40.2 µg/mL (≈ 88.5 µM) |
| CCOC(=O)C1=C(Nc2ccc(Br)cc2)C(=O)N(c2ccc(Br)cc2)C1C(=O)OCC (stereo not drawn) | Dose-dependent effect | 76.8% | Dose-dependent effect | 65.4% | 38.4 µg/mL (≈ 69.5 µM) | 39 µg/mL (≈ 70.6 µM) |
| CCOC(=O)C1=C(Nc2cccc(C(=O)OCC)c2)C(=O)N(c2cccc(C(=O)OCC)c2)C1C(=O)OCC (stereo not drawn) | – | 15.4% | – | 42% | – | – |
| CCOC(=O)C1=C(Nc2cccc(C)c2)C(=O)N(c2cccc(C)c2)C1C(=O)OCC (stereo not drawn) | – | 55.5% | – | 29.3% | 48.4 µg/mL (≈ 115 µM) | – |
| CCOC(=O)C1=C(Nc2cc(C)cc(C)c2)C(=O)N(c2cc(C)cc(C)c2)C1C(=O)OCC (stereo not drawn) | – | 32.5% | – | 28.9% | – | – |
| CCOC(=O)C1=C(Nc2cccc(Cl)c2)C(=O)N(c2cccc(Cl)c2)C1C(=O)OCC (stereo not drawn) | Dose-dependent effect | 83% | Dose-dependent effect | 70.2% | 27.8 µg/mL (≈ 60 µM) | 28.8 µg/mL (≈ 62.2 µM) |
| CCOC(=O)C1=C(Nc2ccc(Cl)cc2)C(=O)N(c2ccc(Cl)cc2)C1C(=O)OCC (stereo not drawn) | – | 68.6% | – | 20.7% | 41.6 µg/mL (≈ 89.8 µM) | – |
| CCOC(=O)C1=C(Nc2ccc(C(=O)OCC)cc2)C(=O)N(c2ccc(C(=O)OCC)cc2)C1C(=O)OCC (stereo not drawn) | – | 44.7% | – | 37.8% | – | – |
| CCOC(=O)C1=C(NC2CCC2)C(=O)N(C2CCC2)C1C(=O)OCC (stereo not drawn) | – | 40.9% | – | 41.3% | – | – |
| CCOC(=O)C1=C(Nc2cccc(F)c2)C(=O)N(c2cccc(F)c2)C1C(=O)OCC (stereo not drawn) | – | 20.3% | – | 27.5% | – | – |
| CCOC(=O)C1=C(Nc2ccc(OCC)cc2)C(=O)N(c2ccc(OCC)cc2)C1C(=O)OCC (stereo not drawn) | Dose-dependent effect | 63.1% | Dose-dependent effect | 53.8% | 46.6 µg/mL (≈ 96.6 µM) | 48.4 µg/mL (≈ 100 µM) |
| CCOC(=O)C1=C(Nc2ccccc2)C(=O)N(c2ccccc2)C1C(=O)OCC (stereo not drawn) | – | 50.4% | – | 35.5% | 50 µg/mL (≈ 127 µM) | – |
| CCOC(=O)C1=C(NC2CC2)C(=O)N(C2CC2)C1C(=O)OCC (stereo not drawn) | – | 26.6% | – | 11.8% | – | – |
| CC[C@H]1OC(=O)[C@H](C)[C@@H](O[C@H]2C[C@@](C)(OC)[C@@H](O)[C@H](C)O2)[C@H](C)[C@@H](O[C@@H]2O[C@H](C)C[C@H](N(C)C)[C@H]2O)[C@](C)(O)C[C@@H](C)C(=O)[C@H](C)[C@@H](O)[C@]1(C)O [ERYTHROMYCIN] | Dose-dependent effect | 67.6% | Dose-dependent effect | 45.7% | 33.2 µg/mL (≈ 45.2 µM) | – |
| CCOC(=O)C1=C(Nc2ccc(C)cc2)C(=O)N(c2ccc(C)cc2)C1C(=O)OCC (stereo not drawn) | – | 34% | – | 13.6% | – | – |
| CCOC(=O)C1=C(Nc2ccc(CC)cc2)C(=O)N(c2ccc(CC)cc2)C1C(=O)OCC (stereo not drawn) | Dose-dependent effect | 65.8% | Dose-dependent effect | 53.2% | 42.2 µg/mL (≈ 93.7 µM) | 47.4 µg/mL (≈ 105 µM) |
